What was measured:
[1] = target: T1, Protein kinase C epsilon type (Homo sapiens, UniProt Q02156); assay: Inhibition of PKCepsilon by SPA
T1 sequence (Q02156 whole entry): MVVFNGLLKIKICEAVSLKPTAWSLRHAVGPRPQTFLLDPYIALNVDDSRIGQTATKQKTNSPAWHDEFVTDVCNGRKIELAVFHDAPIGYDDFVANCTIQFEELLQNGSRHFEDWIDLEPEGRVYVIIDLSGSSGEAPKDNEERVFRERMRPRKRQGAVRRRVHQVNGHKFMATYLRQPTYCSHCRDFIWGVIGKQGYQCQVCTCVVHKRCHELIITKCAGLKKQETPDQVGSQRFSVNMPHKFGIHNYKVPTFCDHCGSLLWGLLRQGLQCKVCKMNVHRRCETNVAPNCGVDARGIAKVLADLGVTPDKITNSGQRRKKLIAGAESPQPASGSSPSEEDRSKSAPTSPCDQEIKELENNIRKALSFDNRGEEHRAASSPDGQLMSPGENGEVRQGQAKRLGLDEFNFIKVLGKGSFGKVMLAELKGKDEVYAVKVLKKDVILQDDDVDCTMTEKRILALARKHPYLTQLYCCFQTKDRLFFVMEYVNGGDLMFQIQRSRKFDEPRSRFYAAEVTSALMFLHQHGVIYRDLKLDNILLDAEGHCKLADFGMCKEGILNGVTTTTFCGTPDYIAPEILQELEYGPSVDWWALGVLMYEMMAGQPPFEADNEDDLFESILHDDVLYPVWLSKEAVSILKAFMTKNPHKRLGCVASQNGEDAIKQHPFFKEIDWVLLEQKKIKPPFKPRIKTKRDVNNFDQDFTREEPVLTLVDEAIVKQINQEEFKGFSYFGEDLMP

[2] = target: Protein kinase C theta type (Homo sapiens, UniProt Q04759); assay: Inhibition of PKCtheta by SPA
[3] = target: Protein kinase C alpha type (Homo sapiens, UniProt P17252); assay: Inhibition of PKCalpha by SPA
[4] = target: Protein kinase C beta type (Homo sapiens, UniProt P05771); assay: Inhibition of PKCbeta1 by SPA
[5] = target: Protein kinase C delta type (Homo sapiens, UniProt Q05655); assay: Inhibition of PKCdelta by SPA
[6] = target: Protein kinase C eta type (Homo sapiens, UniProt P24723); assay: Inhibition of PKCeta by SPA
[7] = Oral bioavailability in Lewis rat at 20 mg/kg, po; assay type: ADME, organism-based; conditions: in vivo
Procedure, shortened: (§1)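 Rats dosed either 5 mg/kg iv in 75% saline (0.9%)-25% PEG400 or 20 mg/kg po in 75% water-25% PEG400. OFA or Lewis rats were used depending on the compound. Values are averages of three animals. AUC is extrapolated to infinity. Oral bioavailability (F) comes from the po and iv exposures.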

[8] = Elimination half life in Lewis rat at 5 mg/kg, iv; assay type: ADME, organism-based; parameters: dose 5 mg/kg, route intravenous; conditions: in vivo, read-out: beta t1/2 (converted); procedure, shortened: as §1
[9] = Tmax in Lewis rat at 20 mg/kg, po; assay type: ADME, organism-based; parameters: dose 20 mg/kg, route oral; conditions: in vivo; procedure, shortened: as §1
[10] = Volume of distribution at steady state in Lewis rat at 5 mg/kg, iv; assay type: ADME, organism-based; parameters: dose 5 mg/kg, route intravenous; conditions: in vivo, read-out: Vdss; procedure, shortened: as §1
[11] = Clearance in Lewis rat at 5 mg/kg, iv; assay type: ADME, organism-based; parameters: dose 5 mg/kg, route intravenous; conditions: in vivo; procedure, shortened: as §1
cells = conditions: Homo sapiens, Jurkat
[12] = AUC (0 to infinity) in Lewis rat at 5 mg/kg, iv; assay type: ADME, organism-based; parameters: time infinity, dose 5 mg/kg, route intravenous; conditions: plasma; procedure, shortened: as §1
[13] = Cmax in Lewis rat at 20 mg/kg, po; assay type: ADME, organism-based; parameters: dose 20 mg/kg, route oral; conditions: in vivo; procedure, shortened: as §1
[14] = AUC (0 to infinity) in Lewis rat at 20 mg/kg, po; assay type: ADME, organism-based; parameters: time infinity, dose 20 mg/kg, route oral; conditions: plasma; procedure, shortened: as §1

Chain of Protein kinase C delta type (Q05655 whole entry): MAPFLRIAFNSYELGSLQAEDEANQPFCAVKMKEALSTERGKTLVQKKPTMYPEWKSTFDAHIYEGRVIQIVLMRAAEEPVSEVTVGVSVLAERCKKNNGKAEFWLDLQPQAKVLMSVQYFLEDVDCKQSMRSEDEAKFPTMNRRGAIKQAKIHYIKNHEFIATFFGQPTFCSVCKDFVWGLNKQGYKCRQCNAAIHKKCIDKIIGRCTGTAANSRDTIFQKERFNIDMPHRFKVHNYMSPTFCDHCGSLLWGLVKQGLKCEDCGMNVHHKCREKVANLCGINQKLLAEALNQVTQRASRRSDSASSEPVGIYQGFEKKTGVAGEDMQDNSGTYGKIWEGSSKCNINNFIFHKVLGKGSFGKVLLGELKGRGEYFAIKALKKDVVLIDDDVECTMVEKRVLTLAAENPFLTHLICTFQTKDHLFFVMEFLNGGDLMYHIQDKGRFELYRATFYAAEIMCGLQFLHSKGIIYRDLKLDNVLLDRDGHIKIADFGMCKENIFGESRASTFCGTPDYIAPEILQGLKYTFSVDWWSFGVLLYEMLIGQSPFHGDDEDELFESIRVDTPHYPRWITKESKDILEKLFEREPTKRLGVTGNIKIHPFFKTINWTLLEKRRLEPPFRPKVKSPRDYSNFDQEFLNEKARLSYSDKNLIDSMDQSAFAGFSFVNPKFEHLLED
Chain of Protein kinase C eta type (P24723 whole entry): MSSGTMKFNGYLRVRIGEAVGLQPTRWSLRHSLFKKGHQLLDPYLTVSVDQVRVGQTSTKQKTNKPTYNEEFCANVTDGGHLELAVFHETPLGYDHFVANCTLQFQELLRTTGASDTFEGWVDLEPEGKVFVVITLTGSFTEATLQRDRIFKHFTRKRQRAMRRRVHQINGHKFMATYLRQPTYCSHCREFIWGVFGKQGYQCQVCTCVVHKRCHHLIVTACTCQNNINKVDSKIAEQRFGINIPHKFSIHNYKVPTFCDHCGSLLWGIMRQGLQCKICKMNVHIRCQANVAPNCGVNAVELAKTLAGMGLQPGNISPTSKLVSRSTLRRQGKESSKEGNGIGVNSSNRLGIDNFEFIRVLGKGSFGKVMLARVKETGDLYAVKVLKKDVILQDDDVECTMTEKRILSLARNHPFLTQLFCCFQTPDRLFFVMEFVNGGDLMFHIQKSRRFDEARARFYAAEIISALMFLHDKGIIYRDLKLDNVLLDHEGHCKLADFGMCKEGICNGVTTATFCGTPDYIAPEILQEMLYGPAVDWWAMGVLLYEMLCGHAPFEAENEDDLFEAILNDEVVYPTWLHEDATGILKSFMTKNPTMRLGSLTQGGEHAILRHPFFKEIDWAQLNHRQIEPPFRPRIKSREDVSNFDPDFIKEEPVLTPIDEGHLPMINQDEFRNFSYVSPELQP
Chain of Protein kinase C theta type (Q04759 whole entry): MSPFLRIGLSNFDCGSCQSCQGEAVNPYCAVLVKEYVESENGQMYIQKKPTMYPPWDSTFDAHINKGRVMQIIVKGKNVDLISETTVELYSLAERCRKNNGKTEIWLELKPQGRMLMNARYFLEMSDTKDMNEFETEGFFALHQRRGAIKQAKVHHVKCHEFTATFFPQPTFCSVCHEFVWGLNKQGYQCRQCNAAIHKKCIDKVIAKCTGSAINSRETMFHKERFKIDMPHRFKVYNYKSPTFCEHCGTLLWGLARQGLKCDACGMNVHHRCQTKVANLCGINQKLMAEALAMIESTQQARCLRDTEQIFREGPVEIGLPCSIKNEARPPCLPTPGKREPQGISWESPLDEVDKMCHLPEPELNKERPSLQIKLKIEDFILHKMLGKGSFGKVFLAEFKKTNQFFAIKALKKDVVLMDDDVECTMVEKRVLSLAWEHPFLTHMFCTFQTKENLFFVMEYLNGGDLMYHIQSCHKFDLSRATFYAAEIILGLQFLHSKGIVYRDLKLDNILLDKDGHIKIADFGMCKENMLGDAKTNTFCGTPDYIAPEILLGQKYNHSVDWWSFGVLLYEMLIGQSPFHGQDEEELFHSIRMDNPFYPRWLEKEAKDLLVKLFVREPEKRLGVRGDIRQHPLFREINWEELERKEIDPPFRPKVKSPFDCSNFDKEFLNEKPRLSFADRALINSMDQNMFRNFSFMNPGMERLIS
Chain of Protein kinase C beta type (P05771 whole entry): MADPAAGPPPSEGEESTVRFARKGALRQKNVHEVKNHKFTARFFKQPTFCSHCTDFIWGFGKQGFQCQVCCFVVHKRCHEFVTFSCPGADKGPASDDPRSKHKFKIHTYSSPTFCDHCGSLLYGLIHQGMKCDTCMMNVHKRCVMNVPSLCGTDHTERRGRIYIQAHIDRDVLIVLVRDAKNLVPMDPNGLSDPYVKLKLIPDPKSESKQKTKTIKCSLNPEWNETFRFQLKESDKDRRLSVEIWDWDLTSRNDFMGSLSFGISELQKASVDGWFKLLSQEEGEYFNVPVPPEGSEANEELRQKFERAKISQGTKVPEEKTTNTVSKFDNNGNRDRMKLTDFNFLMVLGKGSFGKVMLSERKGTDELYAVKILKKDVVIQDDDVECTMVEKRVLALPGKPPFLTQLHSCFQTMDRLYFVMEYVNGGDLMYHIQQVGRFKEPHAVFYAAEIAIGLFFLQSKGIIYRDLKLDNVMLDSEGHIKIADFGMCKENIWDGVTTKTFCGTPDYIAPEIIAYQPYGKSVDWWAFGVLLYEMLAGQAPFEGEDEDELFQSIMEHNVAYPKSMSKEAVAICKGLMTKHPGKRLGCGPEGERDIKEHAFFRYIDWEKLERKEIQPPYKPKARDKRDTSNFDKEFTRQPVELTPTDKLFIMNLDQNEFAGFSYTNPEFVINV

SMILES	IC50 [1] [nM]	IC50 [2] [nM]	IC50 [3] [nM]	IC50 [4] [nM]	IC50 [5] [nM]	IC50 [6] [nM]	bioavailability [7] [%]	half-life [8] [min]	Tmax [9] [h]	Vd [10] [L/kg]	clearance [11] [mL/min/kg]	IC50 (cells) [nM]	AUC(0-inf) [12] [ng·h/mL]	Cmax [13] [ng/mL]	AUC(0-inf) [14] [ng·h/mL]
CN(C)CCCn1cc(C2=C(c3cccc4ccccc34)C(=O)NC2=O)c2ccccc21	> 315	165	98	60	207	349	–	–	–	–	–	–	–	–	–
CN1CCN(c2cc(C3=C(c4c[nH]c5ccccc45)C(=O)NC3=O)c3ccccc3c2)CC1	19	4.8	0.9	1.8	7.3	25	12	270	2	12	19.3	50	4320	242	1990
